# From the M2OR odorant receptor database
# Residue numbers refer to the chain shown, from its start.
# Experiments:
# Conditions in all cases: stereoisomer not certain
# OR2W1 (Homo sapiens) = target: T1, OR2W1 (Homo sapiens) (UniProt Q9Y3N9)
# T1 sequence (whole entry): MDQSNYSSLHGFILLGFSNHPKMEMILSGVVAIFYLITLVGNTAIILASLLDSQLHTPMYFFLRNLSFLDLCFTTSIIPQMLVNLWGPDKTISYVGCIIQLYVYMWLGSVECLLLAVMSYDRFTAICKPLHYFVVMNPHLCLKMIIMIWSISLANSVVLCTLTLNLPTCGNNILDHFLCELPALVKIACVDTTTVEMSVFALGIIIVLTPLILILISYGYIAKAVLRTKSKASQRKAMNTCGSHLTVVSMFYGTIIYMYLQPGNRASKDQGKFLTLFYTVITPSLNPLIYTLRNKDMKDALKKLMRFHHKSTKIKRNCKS
# Summary of the method: (§1)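 Values were gathered from published papers (main text and supplementary material), with extra details requested from the original authors when needed, and checked for typos and inconsistencies. Each receptor–molecule pair is called responsive (active) if the original authors judged the measured signal statistically different from baseline, and non-responsive (inactive) otherwise. Assay methods varied by source, often transient mammalian cell-line luciferase assays. Recorded details include cell line, G-protein, co-transfected protein and tags.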
# OR2W1 [1] = test system: T2, OR2W1
# T2 sequence (whole entry): T1 sequence (whole entry) with D296N
# Summary of the method: as §1
# OR2W1 [2] = test system: T3, OR2W1; remark: listed apart in the source
# T3 sequence (whole entry): T1 sequence (whole entry) with M81V
# Summary of the method: as §1
# OR3A1 (Homo sapiens) = target: T4, OR3A1 (Homo sapiens) (UniProt P47881)
# T4 sequence (whole entry): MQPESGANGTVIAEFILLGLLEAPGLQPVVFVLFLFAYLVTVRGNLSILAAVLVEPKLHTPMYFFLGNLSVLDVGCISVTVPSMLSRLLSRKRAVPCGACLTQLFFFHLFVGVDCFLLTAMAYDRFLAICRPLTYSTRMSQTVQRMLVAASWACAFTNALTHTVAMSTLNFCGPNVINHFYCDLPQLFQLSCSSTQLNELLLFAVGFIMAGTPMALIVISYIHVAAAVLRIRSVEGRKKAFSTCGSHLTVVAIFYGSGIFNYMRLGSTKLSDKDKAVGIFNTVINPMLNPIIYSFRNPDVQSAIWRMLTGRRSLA
# Summary of the method: as §1
# OR2W3 (Homo sapiens) = target: T5, OR2W3 (Homo sapiens) (UniProt Q7Z3T1)
# T5 sequence (whole entry): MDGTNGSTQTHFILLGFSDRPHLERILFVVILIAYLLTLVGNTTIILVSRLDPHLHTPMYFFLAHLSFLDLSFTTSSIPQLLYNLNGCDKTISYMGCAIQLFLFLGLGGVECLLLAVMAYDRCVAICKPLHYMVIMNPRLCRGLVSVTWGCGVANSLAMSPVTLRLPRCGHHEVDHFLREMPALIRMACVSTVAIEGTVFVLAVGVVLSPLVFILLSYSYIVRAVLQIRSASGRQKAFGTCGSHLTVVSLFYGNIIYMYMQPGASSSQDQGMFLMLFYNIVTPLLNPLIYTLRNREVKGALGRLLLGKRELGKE
# Summary of the method: as §1
Compound,odorant receptor agonist call (OR2W1 (Homo sapiens)),odorant receptor agonist call (OR2W1 [1]),odorant receptor agonist call (OR2W1 [2]),odorant receptor agonist call (OR3A1 (Homo sapiens)),odorant receptor agonist call (OR2W3 (Homo sapiens))
CCCCCCCC(C)=O,active,active,active,–,–
CCCCC=CC=O,active,active,inactive,–,–
CSSCc1ccccc1,active,active,active,–,–
CCOC(=O)C=Cc1ccccc1,active,active,active,–,–
CCCCCC=CC=O,active,active,inactive,–,–
CCCCC(=O)OCC,active,active,active,–,–
CCOC(=O)C(C)C,inactive,active,inactive,–,–
OCCCc1ccccc1,active,active,active,–,–
CCOC(=O)C1CCCCC1,active,active,inactive,–,–
CCCCCC(C)O (centres undefined),active,active,active,–,–
COc1ccc(C)cc1O,inactive,active,inactive,–,–
COC(=O)C=Cc1ccccc1,active,active,active,–,–
CCCCCC(=O)OCC,active,active,active,–,–
CCCSSSC,active,active,active,–,–
CCCCCCC=CC=O,active,active,active,–,–
SCc1cccs1,active,active,active,–,–
CCCC1CCCC(=O)O1 (centres undefined),active,active,inactive,–,–
CCCCC=CC=CC=O,active,active,active,–,–
CCOC(=O)c1ccccc1,active,active,active,–,–
CCCC(=O)OCC,active,active,active,–,–
SCCc1ccccc1,active,active,active,–,–

Compound,odorant receptor agonist call (OR2W1 (Homo sapiens)),odorant receptor agonist call (OR2W1 [1]),odorant receptor agonist call (OR2W1 [2]),odorant receptor agonist call (OR3A1 (Homo sapiens)),odorant receptor agonist call (OR2W3 (Homo sapiens))
c1coc(CSSCc2ccco2)c1,active,active,active,–,–
CCCCCC1CCC(=O)O1 (centres undefined),active,active,active,–,–
CC(S)c1ccccc1 (centres undefined),active,active,active,–,–
CC(=O)OCCc1ccccc1,active,active,active,–,–
OCC=Cc1ccccc1,active,active,active,inactive,–
CC(C)c1ccc(C=O)cc1,active,active,active,–,–
CCOC(=O)CCSC,active,active,active,–,–
CC1=CCC(C(C)C)C=C1 (centres undefined),active,active,inactive,–,–
CCCCC(=O)C(C)=O,inactive,–,–,–,inactive
CCCCCCCCCC(=O)OCC,active,active,active,–,inactive
CCCC(S)CCO (centres undefined),active,active,inactive,–,–
CCC(C)CO (centres undefined),active,active,active,–,inactive
O=c1ccc2ccccc2o1,active,active,inactive,–,inactive
CCCCCC1=C(C)CCC1=O,active,–,–,active,–
CCCCCCCCCCCCCC(=O)OC,–,–,–,–,inactive
CC=Cc1ccc(OC)cc1,active,active,active,–,–
CC(O)C(=O)[O-].[H+] (centres undefined),–,–,–,–,inactive
CCCCCCCCCCCC(=O)O,–,–,–,–,inactive
CCCCCCCC(=O)OCC,active,active,inactive,–,inactive
CC(=O)O,inactive,–,–,–,inactive
